Measured values reported in ChEMBL document CHEMBL3272347, “Adamantanamine derivatives. Antimicrobial activities of certain Mannich bases” (1976).
Converted amounts (≈) assume the structure as drawn.

Experiments:
Assay type in all cases: functional
Escherichia coli [1] = test: Antimicrobial activity against Escherichia coli ATCC 8739 assessed as zone of inhibition after 24 hrs at 2 mg/0.1 ml by agar diffusion method
How it was run: (§1)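 Bacteria were tested on seeded agar plates with 12.7-mm disks, each loaded with 0.1 ml of compound in Me2SO (stock used directly or Me2SO-diluted). Disks were held 30 min on a wire screen before placement, four per plate. Incubation was 37°, 24 hr. Inhibition zones were measured by caliper to the nearest 0.1 mm. Replicates were 2–4 per dilution over at least two separate days, averaged.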

Staphylococcus aureus [2] = test: Antimicrobial activity against Staphylococcus aureus ATCC 10014 assessed as zone of inhibition after 24 hrs at 0.1 mg/0.1 ml by agar diffusion method; how it was run: as §1
Escherichia coli [3] = test: Antimicrobial activity against Escherichia coli ATCC 11303 assessed as zone of inhibition after 24 hrs at 1 mg/0.1 ml by agar diffusion method; how it was run: as §1
Aspergillus niger [4] = test: Antimicrobial activity against Aspergillus niger OU S-23 assessed as zone of inhibition after 48 hrs at 2 mg/0.1 ml by agar diffusion method
How it was run: (§2)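 Disk agar diffusion on SDA. Compound in Me2SO stock, used neat or diluted in Me2SO, was loaded at 0.1 ml per 12.7-mm disk. Disks stood 30 min on mesh, then went four per seeded plate. Plates ran at 37° for 48 hr (A. niger) or 24 hr (C. albicans). Zones were read by caliper to 0.1 mm. There were 2–4 replicate disks per dilution and ≥2 experiments on separate days with same-day stocks; results were averaged.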

Candida albicans [5] = test: Antimicrobial activity against Candida albicans CDC MI-023 assessed as zone of inhibition after 24 hrs at 2 mg/0.1 ml by agar diffusion method; how it was run: as §2
Mycolicibacterium phlei [6] = test: Antimicrobial activity against Mycobacterium phlei ATCC 356 assessed as zone of inhibition after 48 hrs at 0.5 mg/0.1 ml by agar diffusion method
How it was run: (§3)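 Mycobacterium disk diffusion on MDTM agar. Each disk (12.7 mm) got 0.1 ml of Me2SO solution, was air-stood 30 min, then was placed four per seeded plate. Plates were incubated at 37° for 48 hr. Zone diameter was measured by caliper to 0.1 mm. Results averaged 2–4 replicate disks and ≥2 independent-day experiments.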

Staphylococcus aureus [7] = test: Antimicrobial activity against Staphylococcus aureus ATCC 10001 assessed as zone of inhibition after 24 hrs at 0.1 mg/0.1 ml by agar diffusion method; how it was run: as §1
Pseudomonas aeruginosa [8] = test: Antimicrobial activity against Pseudomonas aeruginosa OU 10048 assessed as zone of inhibition after 24 hrs at 4 mg/0.1 ml by agar diffusion method; how it was run: as §1
[9] = system: Mycolicibacterium smegmatis; test: Antimicrobial activity against Mycobacterium smegmatis OU 10049 assessed as zone of inhibition after 48 hrs at 0.5 mg/0.1 ml by agar diffusion method; how it was run: as §3
Escherichia coli [10] = test: Antimicrobial activity against Escherichia coli ATCC 10586 assessed as zone of inhibition after 24 hrs at 2 mg/0.1 ml by agar diffusion method; how it was run: as §1
Staphylococcus aureus [11] = test: Antimicrobial activity against Staphylococcus aureus by tube dilution method
How it was run: (§4)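 MIC was found by tube dilution, with Me2SO as carrier solvent diluted in the tubes. For M. smegmatis, separate determinations were made in MDTM broth and in MDTM agar.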

Staphylococcus aureus [12] = test: Antimicrobial activity against Staphylococcus aureus ATCC 10001 assessed as zone of inhibition after 24 hrs at 1 mg/0.1 ml by agar diffusion method; how it was run: as §1
Escherichia coli [13] = test: Antimicrobial activity against Escherichia coli ATCC 11303 assessed as zone of inhibition after 24 hrs at 0.5 mg/0.1 ml by agar diffusion method; how it was run: as §1
Escherichia coli [14] = test: Antimicrobial activity against Escherichia coli ATCC 10586 assessed as zone of inhibition after 24 hrs at 1 mg/0.1 ml by agar diffusion method; how it was run: as §1
Escherichia coli [15] = test: Antimicrobial activity against Escherichia coli by tube dilution method; how it was run: as §4
Aspergillus niger [16] = test: Antimicrobial activity against Aspergillus niger OU S-23 assessed as zone of inhibition after 48 hrs at 4 mg/0.1 ml by agar diffusion method; how it was run: as §2
[17] = system: Mycolicibacterium smegmatis; test: Antimicrobial activity against Mycobacterium smegmatis by tube dilution method; how it was run: as §4
Escherichia coli [18] = test: Antimicrobial activity against Escherichia coli ATCC 8739 assessed as zone of inhibition after 24 hrs at 1 mg/0.1 ml by agar diffusion method; how it was run: as §1
Candida albicans [19] = test: Antimicrobial activity against Candida albicans CDC MI-023 assessed as zone of inhibition after 24 hrs at 0.5 mg/0.1 ml by agar diffusion method; how it was run: as §2
Staphylococcus aureus [20] = test: Antimicrobial activity against Staphylococcus aureus ATCC 10014 assessed as zone of inhibition after 24 hrs at 1 mg/0.1 ml by agar diffusion method; how it was run: as §1
Staphylococcus aureus [21] = test: Antimicrobial activity against Staphylococcus aureus ATCC 10014 assessed as zone of inhibition after 24 hrs at 0.5 mg/0.1 ml by agar diffusion method; how it was run: as §1
Escherichia coli [22] = test: Antimicrobial activity against Escherichia coli ATCC 11303 assessed as zone of inhibition after 24 hrs at 2 mg/0.1 ml by agar diffusion method; how it was run: as §1
Candida albicans [23] = test: Antimicrobial activity against Candida albicans CDC MI-023 assessed as zone of inhibition after 24 hrs at 4 mg/0.1 ml by agar diffusion method; how it was run: as §2
Staphylococcus aureus [24] = test: Antimicrobial activity against Staphylococcus aureus ATCC 10001 assessed as zone of inhibition after 24 hrs at 0.5 mg/0.1 ml by agar diffusion method; how it was run: as §1
[25] = system: Mycolicibacterium smegmatis; test: Antimicrobial activity against Mycobacterium smegmatis OU 10049 assessed as zone of inhibition after 48 hrs at 1 mg/0.1 ml by agar diffusion method; how it was run: as §3
[26] = system: Mycolicibacterium smegmatis; test: Antimicrobial activity against Mycobacterium smegmatis OU 10049 assessed as zone of inhibition after 48 hrs at 0.25 mg/0.1 ml by agar diffusion method; how it was run: as §3
Candida albicans [27] = test: Antimicrobial activity against Candida albicans CDC MI-023 assessed as zone of inhibition after 24 hrs at 0.1 mg/0.1 ml by agar diffusion method; how it was run: as §2
Mycolicibacterium phlei [28] = test: Antimicrobial activity against Mycobacterium phlei ATCC 356 assessed as zone of inhibition after 48 hrs at 0.25 mg/0.1 ml by agar diffusion method; how it was run: as §3
Escherichia coli [29] = test: Antimicrobial activity against Escherichia coli ATCC 11303 assessed as zone of inhibition after 24 hrs at 0.1 mg/0.1 ml by agar diffusion method; how it was run: as §1
Staphylococcus aureus [30] = test: Antimicrobial activity against Staphylococcus aureus ATCC 10014 assessed as zone of inhibition after 24 hrs at 0.05 mg/0.1 ml by agar diffusion method; how it was run: as §1
Escherichia coli [31] = test: Antimicrobial activity against Escherichia coli ATCC 8739 assessed as zone of inhibition after 24 hrs at 0.5 mg/0.1 ml by agar diffusion method; how it was run: as §1
Staphylococcus aureus [32] = test: Antimicrobial activity against Staphylococcus aureus ATCC 10001 assessed as zone of inhibition after 24 hrs at 0.05 mg/0.1 ml by agar diffusion method; how it was run: as §1
Escherichia coli [33] = test: Antimicrobial activity against Escherichia coli ATCC 10586 assessed as zone of inhibition after 24 hrs at 0.25 mg/0.1 ml by agar diffusion method; how it was run: as §1
Staphylococcus aureus [34] = test: Antimicrobial activity against Staphylococcus aureus ATCC 10001 assessed as zone of inhibition after 24 hrs at 2 mg/0.1 ml by agar diffusion method; how it was run: as §1
Staphylococcus aureus [35] = test: Antimicrobial activity against Staphylococcus aureus ATCC 10014 assessed as zone of inhibition after 24 hrs at 2 mg/0.1 ml by agar diffusion method; how it was run: as §1
Escherichia coli [36] = test: Antimicrobial activity against Escherichia coli ATCC 8739 assessed as zone of inhibition after 24 hrs at 4 mg/0.1 ml by agar diffusion method; how it was run: as §1
[37] = system: Mycolicibacterium smegmatis; test: Antimicrobial activity against Mycobacterium smegmatis OU 10049 assessed as zone of inhibition after 48 hrs at 0.1 mg/0.1 ml by agar diffusion method; how it was run: as §3
Staphylococcus aureus [38] = test: Antimicrobial activity against Staphylococcus aureus ATCC 10014 assessed as zone of inhibition after 24 hrs at 0.25 mg/0.1 ml by agar diffusion method; how it was run: as §1
Mycolicibacterium phlei [39] = test: Antimicrobial activity against Mycobacterium phlei ATCC 356 assessed as zone of inhibition after 48 hrs at 0.1 mg/0.1 ml by agar diffusion method; how it was run: as §3
Staphylococcus aureus [40] = test: Antimicrobial activity against Staphylococcus aureus ATCC 10001 assessed as zone of inhibition after 24 hrs at 0.25 mg/0.1 ml by agar diffusion method; how it was run: as §1
Aspergillus niger [41] = test: Antimicrobial activity against Aspergillus niger OU S-23 assessed as zone of inhibition after 48 hrs at 0.25 mg/0.1 ml by agar diffusion method; how it was run: as §2
Pseudomonas aeruginosa [42] = test: Antimicrobial activity against Pseudomonas aeruginosa OU 10048 assessed as zone of inhibition after 24 hrs at 0.5 mg/0.1 ml by agar diffusion method; how it was run: as §1
Escherichia coli [43] = test: Antimicrobial activity against Escherichia coli ATCC 10586 assessed as zone of inhibition after 24 hrs at 0.5 mg/0.1 ml by agar diffusion method; how it was run: as §1

SMILES	inhibition zone (IZ) (Escherichia coli [1])	inhibition zone (IZ) (Staphylococcus aureus [2])	inhibition zone (IZ) (Aspergillus niger [4])	inhibition zone (IZ) (Mycolicibacterium phlei [6])	inhibition zone (IZ) (Staphylococcus aureus [7])	inhibition zone (IZ) (Pseudomonas aeruginosa [8])	inhibition zone (IZ) [9]	inhibition zone (IZ) (Escherichia coli [10])	MIC (Staphylococcus aureus [11])	inhibition zone (IZ) (Escherichia coli [13])	inhibition zone (IZ) (Escherichia coli [14])	MIC (Escherichia coli [15])	inhibition zone (IZ) (Aspergillus niger [16])	MIC [17]	inhibition zone (IZ) (Candida albicans [19])	inhibition zone (IZ) (Escherichia coli [22])	inhibition zone (IZ) [26]	inhibition zone (IZ) (Mycolicibacterium phlei [28])	also measured
Cl.O=C(CCNC12CC3CC(CC(C3)C1)C2)c1cccc([N+](=O)[O-])c1	16.3 mm	15.7 mm	15 mm	19.1 mm	15.4 mm	15 mm	16.6 mm	16.8 mm	–	–	–	–	–	–	–	–	–	–	inhibition zone (IZ) (Escherichia coli [3]): 15.5 mm; inhibition zone (IZ) (Candida albicans [5]): 16.2 mm
Cl.O=C(CCNC12CC3CC(CC(C3)C1)C2)c1ccc(F)cc1	–	–	–	17.7 mm	–	15 mm	15.3 mm	–	500 µg/mL	17.6 mm	16.5 mm	1000 µg/mL	15 mm	250 µg/mL	16.6 mm	–	–	–	inhibition zone (IZ) (Staphylococcus aureus [12]): 19.1 mm; inhibition zone (IZ) (Escherichia coli [18]): 16.7 mm; inhibition zone (IZ) (Staphylococcus aureus [20]): 16.6 mm
Cl.O=C(CCNC12CC3CC(CC(C3)C1)C2)c1ccc(O)cc1	16 mm	–	–	16.3 mm	–	15 mm	–	16 mm	–	–	–	–	15 mm	–	–	17.2 mm	–	–	inhibition zone (IZ) (Staphylococcus aureus [21]): 15.3 mm; inhibition zone (IZ) (Candida albicans [23]): 15.4 mm; inhibition zone (IZ) (Staphylococcus aureus [24]): 15.6 mm; inhibition zone (IZ) [25]: 19 mm
Cl.O=C(CCNC12CC3CC(CC(C3)C1)C2)c1cccc(Br)c1	–	17.5 mm	–	–	18.7 mm	15 mm	–	–	125 µg/mL	17.5 mm	17.4 mm	500 µg/mL	16.8 mm	125 µg/mL	–	–	17.6 mm	20 mm	inhibition zone (IZ) (Candida albicans [27]): 15.3 mm; inhibition zone (IZ) (Escherichia coli [18]): 18.2 mm
Cl.O=C(CCNC12CC3CC(CC(C3)C1)C2)c1ccc([N+](=O)[O-])cc1	16.5 mm	15.8 mm	15.2 mm	–	16 mm	<14 mm	–	–	125 µg/mL	–	15.3 mm	500 µg/mL	–	500 µg/mL	16.4 mm	–	17.4 mm	19.4 mm	inhibition zone (IZ) (Escherichia coli [3]): 16.5 mm
Cl.O=C(CCNC12CC3CC(CC(C3)C1)C2)c1ccc(Br)cc1	–	–	19 mm	–	–	<15 mm	–	–	125 µg/mL	–	–	500 µg/mL	–	125 µg/mL	–	–	17 mm	19.2 mm	inhibition zone (IZ) (Escherichia coli [29]): 15.6 mm; inhibition zone (IZ) (Candida albicans [27]): 15.1 mm; inhibition zone (IZ) (Staphylococcus aureus [30]): 17 mm; inhibition zone (IZ) (Escherichia coli [31]): 17.8 mm; inhibition zone (IZ) (Staphylococcus aureus [32]): 16.6 mm; inhibition zone (IZ) (Escherichia coli [33]): 15.3 mm
CC(CNC12CC3CC(CC(C3)C1)C2)C(=O)c1ccccc1.Cl (stereo not drawn)	16.1 mm	–	–	17.3 mm	–	15 mm	17 mm	16.4 mm	–	–	–	–	15 mm	–	–	17.2 mm	–	–	inhibition zone (IZ) (Candida albicans [23]): <15 mm; inhibition zone (IZ) (Staphylococcus aureus [34]): 16.2 mm; inhibition zone (IZ) (Staphylococcus aureus [35]): 16.3 mm
Oc1ccc(-c2ccccc2)cc1CNC12CC3CC(CC(C3)C1)C2	–	–	–	–	–	15 mm	–	15 mm	–	–	–	–	<15 mm	62.5 µg/mL (≈ 187 µM)	–	15.1 mm	–	–	inhibition zone (IZ) (Escherichia coli [36]): 15.6 mm; inhibition zone (IZ) [37]: 18.7 mm; inhibition zone (IZ) (Candida albicans [5]): 15.8 mm; inhibition zone (IZ) (Staphylococcus aureus [38]): 16.8 mm; inhibition zone (IZ) (Mycolicibacterium phlei [39]): 18.9 mm; inhibition zone (IZ) (Staphylococcus aureus [40]): 17.3 mm
Oc1ccc(/N=N/c2ccccc2)cc1CNC12CC3CC(CC(C3)C1)C2	–	–	–	<15 mm	–	–	15.5 mm	–	–	<15 mm	–	–	–	–	<15 mm	–	–	–	inhibition zone (IZ) (Aspergillus niger [41]): 15 mm; inhibition zone (IZ) (Pseudomonas aeruginosa [42]): 15 mm; inhibition zone (IZ) (Staphylococcus aureus [38]): 15.4 mm; inhibition zone (IZ) (Escherichia coli [43]): 15 mm; inhibition zone (IZ) (Escherichia coli [31]): 15 mm; inhibition zone (IZ) (Staphylococcus aureus [40]): <15 mm
